Data as given in ChEMBL document CHEMBL1126078, “Benzodiazepine receptor affinity and interaction of some N-(indol-3-ylglyoxylyl)amine derivatives” (J Med Chem, 1992).
Active and inactive are the calls of the source. The calls are words filed in the database; no cut-off is given here.

Experiments:
[1] = target: GABA-A receptor; anion channel; assay: (§1) In vitro inhibition of [3H]flunitrazepam binding to GABA-A benzodiazepine receptor of bovine cerebral cortical membranes at 10 uM; set-up: species or system Bos taurus
Method in brief: (§2)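 Bovine cortex membranes (sucrose homogenate, 50 000g pellet, frozen and washed to remove endogenous GABA) in 50 mM Tris-HCl pH 7.4; 0.4 mg protein incubated 90 min at 0 °C with 0.2 nM [3H]flunitrazepam, filtered, counted. Nonspecific binding with 10 μM diazepam. Single test concentration 10 μM, or 1 μM where insoluble; mean ± SEM of five determinations.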

[2] = target: T1, GABA-A receptor; anion channel (Bos taurus) (UniProt P10063+P08220+P20237+P08219+P10064+P22300); assay: Relative binding to GABA-A receptor in the presence and absence of GABA (GABA shift), Ki(-GABA)/Ki(+GABA); type: protein-complex assay
Method in brief: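 Same [3H]flunitrazepam (0.2 nM, 0 °C, 90 min) binding with GABA-depleted washed bovine cortical membranes. IC50 from log-probit analysis of 6–8 concentrations in triplicate, measured with and without 10 μM GABA; Ki by Cheng–Prusoff (Kd 1.8 nM). Ratio = Ki without GABA / Ki with GABA; Ki means ± SEM of three determinations.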

[3] = target: T1, GABA-A receptor; anion channel (Bos taurus); assay: as §1; method in brief: as §2
[4] = target: T1, GABA-A receptor; anion channel (Bos taurus); assay: In vitro inhibition of specific binding of [3H]flunitrazepam to benzodiazepine receptor in bovine cerebral cortex membrane at a concentration of 10 uM.; type: cell membranes; method in brief: as §2
Mus musculus [5] = assay: Anticonvulsant activity in mice on ip dose before 80 mg/kg of PTZ (NE=no effect); type: functional, organism-based; set-up: dose 80 mg/kg
Method in brief: (§3)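 Groups of 10 mice given graded doses ip (0.1 mL) suspended in 1% carboxymethylcellulose vehicle, or vehicle alone; PTZ given 30 min later at 80 mg/kg (anticonvulsant test) or 40 mg/kg subconvulsant (proconvulsant test). Proconvulsant value: dose inducing convulsions in 50% of mice. Highest dose tested 250 mg/kg.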

Mus musculus [6] = assay: In vivo ip dose to induce convulsions in mice treated with subconvulsant PTZ (40 mg/kg) (NE=no effect); type: functional, organism-based; method in brief: as §3
Mus musculus [7] = assay: In vivo ip dose to antagonize Diazepam (2.5 mg/kg) anticonvulsant effect in mice treated with 80 mg/kg PTZ (NE=no effect); type: functional, organism-based; set-up: dose 80 mg/kg
Method in brief: (§4)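 Groups of 10 mice received diazepam 2.5 mg/kg ip, then 10 min later graded ip doses of compound or vehicle; PTZ 80 mg/kg given 15 min after compound. Value: dose antagonizing diazepam's anticonvulsant effect in 50% of mice. Highest dose tested 250 mg/kg.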

Mus musculus [8] = assay: In vivo ip dose to induce convulsions in mice treated with subconvulsant PTZ (40 mg/kg); type: functional; method in brief: as §3
Mus musculus [9] = assay: In vivo ip dose to antagonize Diazepam (2.5 mg/kg) anticonvulsant effect in mice treated with 80 mg/kg PTZ; type: functional; details: route intraperitoneal; method in brief: as §4
[10] = target: T1, GABA-A receptor; anion channel (Bos taurus); assay: In vitro inhibition of [3H]flunitrazepam binding to GABA-A benzodiazepine receptor of bovine cerebral cortical membranes at 1 uM; method in brief: as §2

| Structure (SMILES) | Ki [1] [nM] | Ratio [2] | inhibition [4] [%] | also measured |
| --- | --- | --- | --- | --- |
| O=C(NCCc1ccc(O)c(O)c1)C(=O)c1c[nH]c2ccc(Br)cc12 | 1200 | 0.7 |  | inhibition [3]: 85% |
| COc1ccc(CCNC(=O)C(=O)c2c[nH]c3ccc([N+](=O)[O-])cc23)cc1OC |  | 1 |  |  |
| CCOC(=O)c1ncn2c1CN(C)C(=O)c1cc(F)ccc1-2 [FLUMAZENIL] | 0.38 | 1 |  |  |
| O=C(NCCc1ccc(Cl)cc1)C(=O)c1c[nH]c2ccc([N+](=O)[O-])cc12 |  |  | 0 |  |
| COc1ccc(CCNC(=O)C(=O)c2c[nH]c3ccccc23)cc1 | 90 | 1.3 | 97 | Activity (Mus musculus [5]): inactive; ED50 (Mus musculus [6]): inactive; ED50 (Mus musculus [7]): inactive |
| O=C(NCCc1ccc(O)c(O)c1)C(=O)c1c[nH]c2ccc(Cl)cc12 | 1000 | 0.52 |  | inhibition [3]: 90% |
| O=C(NCCc1ccc(Cl)cc1)C(=O)c1c[nH]c2ccc(Cl)cc12 |  |  | 4 |  |
| Cn1cc(C(=O)C(=O)NCCc2ccccc2)c2ccccc21 |  |  | 42 |  |
| Cn1cc(C(=O)C(=O)NCCc2c[nH]c3ccccc23)c2ccccc21 |  |  | 39 |  |
| O=C(NCCc1ccc(O)c(O)c1)C(=O)c1c[nH]c2ccc([N+](=O)[O-])cc12 | 280 | 0.64 |  | Activity (Mus musculus [5]): inactive; ED50 (Mus musculus [8]): 100 mg/kg; inhibition [3]: 100%; ED50 (Mus musculus [9]): 75 mg/kg |
| O=C(NCCc1ccc(O)cc1)C(=O)c1c[nH]c2ccc(Cl)cc12 | 2200 | 0.8 | 83 |  |
| O=C(NCCc1ccc(O)cc1)C(=O)c1c[nH]c2ccccc12 | 2400 | 0.7 | 82 |  |
| O=C(NCCc1c[nH]c2ccccc12)C(=O)c1c[nH]c2ccc(Br)cc12 |  |  | 62 |  |
| O=C(NCCc1ccc(Cl)cc1)C(=O)c1c[nH]c2ccccc12 | 340 | 1.2 |  |  |
| O=C(NCCc1ccccc1)C(=O)c1c[nH]c2ccc([N+](=O)[O-])cc12 |  |  |  | inhibition [10]: 39% |
| Cn1cc(C(=O)C(=O)NCCc2ccc(O)cc2)c2ccccc21 |  |  | 58 |  |
| COc1ccc(CCNC(=O)C(=O)c2c[nH]c3ccc([N+](=O)[O-])cc23)cc1 |  |  | 32 |  |

| Structure (SMILES) | Ki [1] [nM] | Ratio [2] | inhibition [4] [%] | also measured |
| --- | --- | --- | --- | --- |
| O=C(NCCc1ccccc1)C(=O)c1c[nH]c2ccc(Cl)cc12 |  |  | 25 |  |
| Cn1cc(C(=O)C(=O)NCCc2ccc(Cl)cc2)c2ccccc21 |  |  |  | inhibition [3]: 25% |
| COc1ccc(CCNC(=O)C(=O)c2cn(C)c3ccccc23)cc1OC |  |  | 51 |  |
| O=C(NCCc1ccc(O)cc1)C(=O)c1c[nH]c2ccc([N+](=O)[O-])cc12 | 350 | 0.7 | 100 | Activity (Mus musculus [5]): inactive; ED50 (Mus musculus [8]): 75 mg/kg; ED50 (Mus musculus [9]): 50 mg/kg |
| COc1ccc(CCNC(=O)C(=O)c2c[nH]c3ccccc23)cc1OC | 510 | 1.3 | 96 |  |
| O=C(NCCc1ccc(O)c(O)c1)C(=O)c1c[nH]c2ccccc12 | 4200 | 0.92 |  | inhibition [3]: 68% |
| COc1ccc(CCNC(=O)C(=O)c2c[nH]c3ccc(Cl)cc23)cc1OC | 700 | 1.3 | 94 |  |
| COc1cccc(CCNC(=O)C(=O)c2c[nH]c3ccccc23)c1 | 85 | 1.2 | 97 |  |
| O=C(NCCc1c[nH]c2ccccc12)C(=O)c1c[nH]c2ccc(Cl)cc12 |  |  | 70 |  |
| O=C(NCCc1c[nH]c2ccccc12)C(=O)c1c[nH]c2ccccc12 | 1500 | 1 | 83 |  |
| O=C(NCCc1c[nH]c2ccccc12)C(=O)c1c[nH]c2ccc([N+](=O)[O-])cc12 | 350 | 0.65 | 90 |  |
| O=C(NCCc1ccc(O)cc1)C(=O)c1c[nH]c2ccc(Br)cc12 | 2300 | 0.8 | 75 |  |
| Cn1cc(C(=O)C(=O)NCCc2ccc(O)c(O)c2)c2ccccc21 |  |  |  | inhibition [3]: 17% |
| COc1cccc(CCNC(=O)C(=O)c2c[nH]c3ccc([N+](=O)[O-])cc23)c1 |  |  | 25 |  |
| COc1ccc(CCNC(=O)C(=O)c2cn(C)c3ccccc23)cc1 |  |  | 67 |  |
| CN1C(=O)CN=C(c2ccccc2)c2cc(Cl)ccc21 [DIAZEPAM] | 10 | 1.7 |  |  |
| O=C(NCCc1ccccc1)C(=O)c1c[nH]c2ccccc12 | 380 | 1.3 | 94 | Activity (Mus musculus [5]): inactive; ED50 (Mus musculus [6]): inactive; ED50 (Mus musculus [7]): inactive |
